TRPC6 inh – mouse TRPC6 channel inhibitors, primary screen, cell-based, HEK293, membrane potential dye; 310,000 compounds, 1.1% hits; B-score at 10 µM; ACh-evoked depolarization; hits give low values;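 active means B-score under library mean minus 3 SD, initial fluorescence not abnormally high, positive integrated signal ratio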;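 further: B-score derived from integrated fluorescence ratio over the kinetic read; more negative B-score means stronger inhibition of depolarization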
TRPC6 activator – mouse TRPC6 channel activators, primary screen, cell-based, HEK293, membrane potential dye. HEK293-TRPC6 membrane potential dye fluorescence; hits give high values. B-score at 10 µM. 310,000 compounds, 0.13% hits. AID 2550, 2010. Short transient receptor potential channel 6 (Mus musculus), Q61143;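 active means B-score of the integrated fluorescence ratio above library mean plus 3 SD, and starting fluorescence ratio within library mean plus 5 SD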;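 further: higher score means more depolarization so channel activation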
TRPC4 block – inhibitors of mouse TRPC4 channel, primary screen, Fluo4 calcium, HEK293 TRPC4beta/mu-opioid cells; B-score at 10 µM; DAMGO-evoked Fluo4 calcium flux; hits give low values; 300,000 compounds, 0.39% hits;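 active means B-score over 3 SD under the library average, no early fluorescence shift, positive overall ratio signal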
Target sequence (Q9QUQ5 whole entry, looked up): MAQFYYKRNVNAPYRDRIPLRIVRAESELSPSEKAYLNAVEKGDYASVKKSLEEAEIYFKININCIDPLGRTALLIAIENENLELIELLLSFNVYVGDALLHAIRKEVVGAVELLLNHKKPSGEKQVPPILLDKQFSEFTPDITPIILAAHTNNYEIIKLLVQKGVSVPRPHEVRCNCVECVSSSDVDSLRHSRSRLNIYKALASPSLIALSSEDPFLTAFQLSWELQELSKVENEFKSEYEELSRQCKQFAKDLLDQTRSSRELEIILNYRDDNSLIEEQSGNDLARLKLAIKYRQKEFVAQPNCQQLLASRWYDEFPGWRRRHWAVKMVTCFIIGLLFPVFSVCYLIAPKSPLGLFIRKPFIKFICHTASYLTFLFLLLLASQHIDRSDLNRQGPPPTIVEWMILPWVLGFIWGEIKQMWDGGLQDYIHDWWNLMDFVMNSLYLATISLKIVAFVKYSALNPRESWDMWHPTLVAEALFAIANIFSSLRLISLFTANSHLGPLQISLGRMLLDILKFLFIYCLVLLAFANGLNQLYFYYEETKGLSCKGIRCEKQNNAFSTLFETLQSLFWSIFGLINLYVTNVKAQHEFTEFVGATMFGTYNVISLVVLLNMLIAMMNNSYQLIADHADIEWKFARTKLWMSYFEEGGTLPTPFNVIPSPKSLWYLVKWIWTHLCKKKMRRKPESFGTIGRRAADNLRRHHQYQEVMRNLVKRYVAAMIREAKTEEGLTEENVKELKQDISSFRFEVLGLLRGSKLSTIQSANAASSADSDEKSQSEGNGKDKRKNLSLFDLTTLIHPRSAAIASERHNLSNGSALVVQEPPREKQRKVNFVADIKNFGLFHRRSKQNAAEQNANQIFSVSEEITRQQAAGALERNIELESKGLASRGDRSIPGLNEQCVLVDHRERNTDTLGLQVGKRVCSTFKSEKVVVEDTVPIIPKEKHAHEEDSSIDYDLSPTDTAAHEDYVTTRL
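Assay system – HEK293 line stably carrying TRPC4beta and mu-opioid receptor · Doses – single dose · Detection – Fluo4 calcium-dye fluorescence, kinetic read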
TRPC4 act – activators of mouse TRPC4 channel, primary screen, Fluo4 calcium, HEK293 TRPC4beta/mu-opioid cells; B-score at 10 µM; 310,000 compounds, 0.49% hits; Fluo4 calcium fluorescence; hits give high values; AID 2237, 2010;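 active means B-score above 5 SD of library B-scores, and initial fluorescence ratio not above library mean plus 5 SD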;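 further: positive B-score marks a calcium rise read as TRPC4 activation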
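Assay system: HEK293 stable line with TRPC4beta plus mu-opioid receptor; schedule: 45 min room-temperature Fluo4 loading, 110 s read; technique: kinetic Fluo4 calcium fluorescence; evaluation: integrated baseline-normalised fluorescence ratio, converted to per-well B score; controls: buffer (low) and maximal DAMGO (high)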
TRPC4 PAM – positive allosteric modulators of TRPC4, primary screen, cell-based, mouse TRPC4beta, HEK293 mu-opioid, Fluo-4 calcium | Short transient receptor potential channel 4 (Mus musculus), Q9QUQ5 | DAMGO EC20, Fluo-4 Ca2+ flux; hits give high values | B-score at 10 µM | 310,000 compounds, 0.42% hits;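 active means B-score of calcium response area above 5 SD of library B-scores, with initial fluorescence ratio within 5 SD of library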;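 further: B-score of integrated fluorescence ratio over time as area under calcium response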
* hit, by the source's call; i = inactive. In the library only some 2.3% were active in any assay of this set; here they are far more common.

SMILES | TRPC6 inh | TRPC6 activator | TRPC4 block | TRPC4 act | TRPC4 PAM
O=C(CN1C(=O)COc2ccc(Cl)cc21)NCC1CCCO1 (stereo not drawn) | i | i | i | i | i
CCOC(=O)C1(CCCc2ccccc2)CCN(C(=O)c2cnn(CC)c2)CC1 | i | i | i | i | i
O=C(/C=C/c1cc[n+](CC(=O)c2ccc3cccc4c3c2CC4)cc1)c1ccc2cccc3c2c1CC3 | i | i | i | i | i
CN1CCN(C(=O)C23CC4CC(C)(CC(C)(C4)C2)C3)CC1 | i | i | -6* | i | i
Cc1nn(-c2ccccc2)c2nc(-c3ccccc3)cc(C(=O)N3CCOCC3)c12 | i | i | i | i | 14*
O=C(CCCOc1ccc(Br)cc1)NCCc1ccc(OC(F)F)cc1 | i | i | i | i | i
COc1ccc(N2CCN(C3CCCCC3NS(=O)(=O)c3ccc(Cl)cc3)CC2)cc1 (stereo not drawn) | i | i | i | i | 15*
Cc1cc(NC(=O)CSc2nnc(C3CC3)n2N)c([N+](=O)[O-])cc1C | i | i | i | i | i
CCc1ccc(NC(=S)NC2CC3CCCC(C2)N3Cc2ccccc2)cc1 (stereo not drawn) | i | i | i | 51* | i
CCOc1ccc(CSC2=NCCN2)cc1[N+](=O)[O-] | i | i | i | i | 11*
COc1ccc(CSC2=NCCN2)cc1Cl | i | i | i | i | 10*
O=C(NCc1ccc2c(c1)OCO2)c1ccc2c(c1)N(Cc1c(F)cccc1Cl)C(=O)CS2 | i | i | i | i | i
O=C(Nc1ccccc1)C1=C[C@H](c2ccc(C(F)(F)F)cc2)C[C@H](OCc2ccc(CO)cc2)O1 | i | i | i | i | i
COc1ccc(NC(=O)CN2C(=O)NC3(CCCC3)C2=O)cc1OC | i | i | i | i | i
CCN(CC)CCn1c2ccccc2c2nc3ccccc3nc21 | i | i | i | i | i
Cc1ccccc1N(C(=O)c1snc(C(N)=O)c1N)C(C(=O)NCc1ccccc1)c1ccc(O)cc1 (stereo not drawn) | i | i | i | i | i
CCSc1ncccc1-c1nc2ccccc2[nH]1 | i | i | -7* | i | i
COc1ccc(S(=O)(=O)NCc2ccco2)cc1NC(=O)c1ccccc1 | i | i | i | i | i
CCOC(=O)C1CCN(c2nc3cc(OC)ccc3cc2C#N)CC1 | i | i | i | i | i
CCN(CC)CCCNC(=S)N1CCN(c2nc3ccccc3n2CC)CC1 | i | i | i | i | 15*
CC(Sc1nnnn1-c1ccccc1)C(=O)Nc1ccc(N2CCN(C)CC2)cc1 (stereo not drawn) | i | i | i | 47* | i
COc1ccc(-c2cc(C#N)nc(N3CCNCC3)n2)cc1 | i | i | i | 129* | i
CC1(C)CC(=O)C2=C(C1)N(Cc1ccccc1)C(=O)C2(NC(=O)C(C)(C)C)C(F)(F)F (stereo not drawn) | i | i | i | i | i
CCCN(CCC)CCCNS(=O)(=O)c1ccc2c(c1)oc(=O)n2C | i | i | i | 56* | i
CCOC(=O)C1CCN(C(=O)c2ccc(OCC(=O)Nc3ccc(OCC)cc3)c(OC)c2)CC1 | i | i | i | i | i
SMILES | TRPC6 inh | TRPC6 activator | TRPC4 block | TRPC4 act | TRPC4 PAM
CCOC(=O)c1c(NC(=O)c2cnn3c2NC(c2cccc(OC)c2)CC3C(F)(F)F)sc2c1CCCC2 (stereo not drawn) | i | i | i | i | i
CC(C)CC1NC(=O)N(Cc2cc(=O)n3ccsc3n2)C1=O (stereo not drawn) | i | i | i | i | i
Cc1ccc(Nc2c(N)c(=O)oc3ccccc23)cc1 | i | i | i | i | 31*
COCCn1c(N)c(Sc2ccc(Cl)cc2)c(=O)[nH]c1=O | i | i | i | i | i
CCCCN(C)C(=O)c1cn(C)c2ccc(S(=O)(=O)N(C)C)cc2c1=O | i | i | i | i | 14*
CCN(CCCNS(=O)(=O)c1cc(-c2cc(C)no2)ccc1C)Cc1ccccc1 | i | i | i | 175* | i
C=CCN(c1ccccc1)S(=O)(=O)c1ccc2c(c1)NC(=O)C(C)C(=O)N2 (stereo not drawn) | i | i | i | i | i
CN(C)c1ccc(C(CNC(=O)Cc2cccc3ccccc23)N(C)C)cc1 (stereo not drawn) | i | i | i | 77* | i
CC1CCN(S(=O)(=O)c2ccc(S(=O)(=O)N3CCCC3)cc2)CC1 | i | i | i | i | i
CCCN1C2CCCC1CC(NC(=O)Nc1ccc(C(C)C)cc1)C2 (stereo not drawn) | i | i | i | i | i
COc1ccc(N2CCN(c3cc(C)c4ccc(C)cc4n3)CC2)cc1 | i | i | i | i | 12*
COC(=O)C1=C(C)N=c2s/c(=C3\C(=O)Nc4ccccc43)c(=O)n2C1c1ccccc1 (stereo not drawn) | -5.9* | i | i | i | i
Cc1ccc(-c2cn(-c3ccccc3)c(SCC(N)=O)n2)cc1C | i | i | i | i | 21*
Cc1[nH]c2ccc(Br)cc2c(=O)c1CN1CCOCC1 | i | i | i | i | 12*
CN(CCc1ccccn1)C(=O)CC1C(=O)NCCN1Cc1ccccc1C(F)(F)F (stereo not drawn) | i | i | i | 131* | i
Cc1cc(Cl)cc(Cl)c1OCCCCN(C)C | i | i | i | i | 36*
CCN(CC)CCNC(=O)C(=O)Nc1ccc2c(c1)N(S(=O)(=O)c1cccs1)CCC2 | i | i | i | i | i
CCOC(=O)C(NC(=O)Nc1ccc(Cl)cn1)(Oc1ccc(F)cc1)C(F)(F)F (stereo not drawn) | i | i | i | i | i
O=C(CSc1n[nH]c(-c2ccccc2F)n1)NCC(=O)Nc1ccc(F)c(F)c1F | i | i | i | i | i
Cc1cc(C)c2nc(C)cc(N/N=C/c3ccc(O)cc3)c2c1 | i | i | -6* | i | i
Cn1cccc1CNC1CCCCC1 | i | i | i | i | i
CCCOc1ccc(C(=O)NC(=S)NNC(=O)c2c(-c3ccccc3)noc2C)cc1 | i | i | i | 194* | i
COc1cc(Nc2c3c(nc4ccccc24)CCC3)cc(OC)c1OC | i | i | i | i | i
